38 variants from the RNAGym collection of RNA variant scans (doi:10.1126/science.aae0568) can be followed below.

Sequences and labels used below:
B1: tRNA (parent)
chain: GUUCCGUUGGCGUAAUGGUAACGCGUCUCCCUCCUAAGGAGAAGACUGCGGGUUCGAGUCCCGUACGGAACG

Fewer inactive variants are shown than the library holds. Where only a bound is given, the exact number is not on record here.

In the series the parent is B1. Nature of the series: yeast fitness relative to wild type (ratio to wild type); higher = fitter; tRNA-Arg(CCU), competitive growth, 37 C, YPD. The essentials:
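A pool of Saccharomyces cerevisiae strains, each with a tRNA-Arg(CCU) gene variant at the native genomic locus, was competed in YPD at 37°C for 24 hours across six parallel replicates. The variants had been chemically synthesised at a 3% per-site mutation rate over 69 sites, and gene amplicons before and after competition were read by 100-nucleotide paired-end sequencing. Darwinian fitness relative to wild type rested on changes in genotype frequencies. Genotypes required ≥ 100 starting reads, and estimates < 0.5 were set to 0.5.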
As for GUUCCGUUGGCGUAAUGGUAACGCAUCUCCAUCCUAAGGAGAAGCCUGCAGGUUCGAGUCCCGUACGGUACG, the yeast fitness was at most 0.5.
For GUUCCGUUGGCGUAAUGGUAACGCGUAUCCCUCCUAAGGAGCAGACUGCGGGUUCGAGUCCCGUACGGAACG the value was 0.751; for GUUCCGUUGGCGUAAUAGUAACGCGUGUCCCUCCUAAGGAGAAGACUGCGGGUUCGAGUCCCGUACGGAACG, 0.535; for GUUCCGUUGGCGUAAUGGUAACGCGUCUCCCUCCGAAGGAGAAGACUGCGGGUUGGAGUCCUGUACGGAACG, at most 0.5.
For GUUCCAUUCGCGUAAUGGUAGCGCGUCUCCCUCCUAAGGAGAAGACUGCGGGUUCGAGUCCCGUACGGAACG the value was 0.537; for GUUCCGUUGGCGUAAUGGUAACGCGUCUUUGUCGUACGGAGAAGGCUGCGGGUUCGAGUCCCGUACGGAACG, at most 0.5.
Turning to GUUCCGUUGGCGUAAUGGUAAGGCGUCUCCCUCCUAAGGAGAUGACUGCGGGUUCGAGUCCCGUACGGCACG, the yeast fitness amounted to 0.656.
The same measure for GUUCCGUUGGCGUAAUGGUAGCGCGUCUCCCUCCUAAGGAGAAGACAACGGGUUCGAGUCCCGUUCGGAACG: at most 0.5; for GUUCCAUUGGAGUCAUGGCAACGCGUCUCCCACCCAAGGAGCAGACUGCGGGUUCGAGUCCCGUACGGAACG: at most 0.5.
As to GUUCCGUUGGCGUAAUGAUAACGCGUCUCCCUCCUAAGGAGAAGACUGCGGGUUCGAGUCCGGUACGGAACG, the yeast fitness was 0.676.
For GUUCCGUUGGCGUUAUGGUAACGCGUCUCCCUCAUAAGGAGAAGACUACGGGUUCGAGCCCCGUACGGAACG the value was 0.541; for GUUCCGUUGACGUAGUGGUAACGCGUCUCCCUCGUAAGGAGAAGACUGCGGGUUCGAGUCCCGUACGCAACG, at most 0.5; for GUUCCGUUGGCGUAAUCGUAACGCGUCUCGCUCCUAAGGAGAAGACUGCGGGUUCGAGUGCCGUACGGAACG, 0.904.
For GUUCCGUUGGCGUAAUGGUAACGGGUCUCCCUCUUAAGGAGAAGACAGCGGGUUCGAGUCCCGUACGGAACG the value was at most 0.5; for GGUCCGUUGGCGUAAUGGUAACGCGUCUCCCUCCUAAGGAGAAGACUGCGGGUUCGAGUCCCGUACGGGACG, 0.975.
Regarding GUUCCGUUGGCGUAAUGGUAACGGGUCUCCCUCCCAAGGAGAAGACUGUGGGUUCGAGUCGCGUACGGAACG, the yeast fitness is 0.54.
The same measure for GUUCCGUUGGCGUAAUGGUAACGCGGGUCCCUCCUAAGGAGAAGACAGCGGGUUCGAGUCCUGUACGGAACG: at most 0.5; for GUUCCGUUGGCGGAAUGGUAACGCGUCUCCCUCCUAAGGAGAAGACUGAGGGUUUGAGUUUCGUACGGAACG: at most 0.5.
The same measure for GUUCCGUUGGCAUAAUGGUAACGCGUCUCCCUCCAAAGGAGAAGACUGCGCGUUCGAGUCCCGUACGGAACG: at most 0.5; for GUUCUGUUGGCGUAAUGGUAACGCGUCUCCCUCCUAGGGAGACGACUGCGGGUUCGAGUCCUGUACGGAACG: 0.541; for GUUCCGUUGGCGUAAUGGUAACGCGUCUCCUUCCUAAGGCGAAGAGUGCGGGUUCGAGUCCCGUACGGAACG: 0.744.
The same measure for GUUCCCUUGGCGUAAUGGUAACGCGUCUCCCUCCUAAGGAGUAGACUGCGGGUUCGAGUCCCGUACAGAACG: at most 0.5; for GUACCGUUGGCGUAAUGGUAACGCGUCUCGCUCCUAAGGAGAAGACUGCGGGUCCGAGUCCCGUACGGAACG: 0.502.
For GUUCCGUUGGCGUAAAGCUAACGCGUCUCCCUCCUAAGGAGAAGACUGCAGGUUCGCGUCCCGUACGGAACG, the yeast fitness was at most 0.5.
For GUGCCGUUGGCGUAAUGGUAACGCGUCUCCCUCCUAAGGAGUAGACUGUGGGUUCGAGUCCCGUACGGAACG the value was 0.613; for GUUCCGUUGGUGUAAUGGUAACGCGUCUCCCUCCUAAGGAGAAGACUGCGGGUUCGAAUCCCGUACGGAACG, 1.01.
For GUUCCGAUGGCGUAAUGGUGACGCGUCUCCCUCCUAAGGAGAAGACUGCGGGUUCGAGUCCCGUACGAAACG the value was at most 0.5; for GUUCCGUUGGCGUAAUGGUAACGCGUCACCCUCUUAAGGAGAAGACUGCGGGUUCGAGUCUCGUACGGAACG, 0.554; for GUUCCGUUGGCGUAAUGGUAGCGCGUCACCCUCCUAAGGAGAAGACUGCGGGUUCGAGUCCCGUACGGAACG, 0.81.
The same measure for GUUCCGUUGGCGUAAUGGUAACGCGUCUCCCUGCUAAGCAGAAGACUGCGGGUUUGAGUCCCGUACGGAACG: 0.515.
As for GUUCCGUUGGCGUAAUGGUAACGCGUCUCCCCCCUAAGGAGAAGACUGCGGGUUCGUGUCCCGUACGGAACG, the yeast fitness worked out at 0.813.
For GUUCCGUUGGCGUAAUGGCAACGCGUCUUCCUCCUAAGGAGAAGACUGCGGGUUCGAGUCUCGUACGCAACG the value was at most 0.5; for GUUCCGUUGGCGUAUUGGUCACGCGUCUCCCUCAUAAGGAGAAGACUGCGGGUUCGAGUCCCGUACGCAACG, at most 0.5.
The same measure for GUUCAGUUGGCGUAAUGGUAACGCGUCUCCCUCCUAAGGCAAAGAUUGCGGCUUCGAGUCCCGUACGGAACG: at most 0.5; for GGUUCGUUGGCGUAAUGGUAAUGCGUUUCCCUCCUACGGAGAAGACUGCGGGUUCGAGUCCCGUACGGAACG: at most 0.5; for GUUCCGUUGCCGUAAUGGUAACGCGUCUCCCUCCUAAGGAGAAGAGUGCGGGUCCGAGUCCCGUACGGAACG: at most 0.5.
Turning to GUUCAGUUGGCGUAAUGGUAACGGGUCUCCCUCCUAAGGAGAAGACUGCGGGUUCGAGUCCCGUACGGAUCG, the yeast fitness is at most 0.5.
Turning to GUUCCCUUGGCGUAAUGGUAACGCGUCUACCUCCUAAGGGGAAGACUGCGCGUUCGAGUCCCGUACGGAACG, the yeast fitness came out at 0.657.
